PRMT1 FP inh: PRMT1 methyltransferase inhibitors, primary screen, biochemical, fluorescence polarization. Protein arginine N-methyltransferase 1 (Homo sapiens), Q99873. recombinant PRMT1, activity-based probe fluorescence polarization. inhibition, % at 2.79 µM. actives 1.3% (n = 370,000);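 active = inhibition above about 21% made by adding two undisclosed values, limit read from the data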
ABHD5-PLIN5 inh: ABHD5-PLIN5 interaction inhibitors, primary screen, cell lysate, split luciferase complementation, luminescence; inhibition, % at 4 µM; actives 0.78% (n = 360,000); Split G. princeps luciferase complementation, 4 h; Perilipin-5 (Homo sapiens) + 1-acylglycerol-3-phosphate O-acyltransferase ABHD5 (Homo …;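 active = inhibition above the mean inhibition across every tested compound plus 3 SD, cut at about 22% in these data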;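 also: 0% = DMSO only wells and the 100% control is not disclosed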
RBBP9 inh: human RBBP9 inhibitors, primary screen, biochemical, fluorescence polarization, FP-Rh probe, HTS; Serine hydrolase RBBP9 (Homo sapiens), O75884; recombinant RBBP9; inhibition, % at 7.94 µM; actives 0.2% (n = 220,000);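 active = inhibition above the campaign mean of all tested compounds plus 3 SD, cut at about 14% in these data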;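 also: plate controls were DMSO wells with RBBP9 for no effect and wells lacking RBBP9 protein for full effect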
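Controls: DMSO-treated enzyme wells and wells lacking RBBP9 | Material: RBBP9 protein | Technique: Fluorescence polarization | Replication: Single well per compound, no replicates | Buffer or medium: Tris-NaCl-Pluronic buffer, pH 8.0 | Timing: 30 min compound preincubation, 45 min probe labeling, 25 °C | Read-out basis: Percent inhibition from mP, scaled between DMSO and no-protein wells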
LEDGF integ inh: blockers of LEDGF/p75-dependent integrase strand transfer – biochemical, TR-FRET, high throughput, primary screen; TR-FRET IN-LEDGF/p75 DNA integration, Eu/Cy5; inhibition, % at 3.7 µM; actives 0.64% (n = 370,000); AID 743269, 2014;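 active = inhibition above the screen-wide mean plus 3 SD, cut at about 13% in these data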;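 also: signal is the Cy5 over europium emission ratio at 671 and 618 nm; 0% = plate median of compound wells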
MBD2 DNA inh: inhibitors of MBD2 binding to methylated DNA, primary screen, biochemical, TR-FRET, DNA-binding domain, human | Methyl-CpG-binding domain protein 2 (Homo sapiens), Q9UBB5 | MBD2 binding to methylated oligonucleotide | inhibition, % at 4.4 µM | actives 0.31% (n = 370,000) | AID 686964, 2013; in the data active = inhibition above about 13%
UHRF1 binding: UHRF1 methylated DNA binding inhibitors, primary screen, counter-screen for MBD2 inhibitor project, biochemical, TR-FRET, human UHRF1, single concentration. E3 ubiquitin-protein ligase UHRF1 (Homo sapiens), Q96T88. UHRF1 binding to methylated oligo. inhibition, % at 4.4 µM. actives 0.75% (n = 370,000). AID 687016, 2013; in the data active = inhibition above about 21%;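 also: UHRF1 SRA domain binding a hemimethylated CpG hairpin DNA probe; 0% = median of test compound wells and 100% = reference inhibitor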
ABHD5 PLIN5 conf: ABHD5-PLIN5 interaction inhibitors, confirmation, biochemical, luminescence; shares compounds with ABHD5-PLIN5 inh; inhibition, % at 4 µM; actives 67% (n = 2,200); in the data active = inhibition above about 23%;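 also: 0% = DMSO vehicle wells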
HNF4 counter: HNF4 dimerization inhibitors, counter-screen for ABHD5-PLIN5 interaction inhibitor project, biochemical, split-luciferase complementation, luminescence. shares compounds with ABHD5-PLIN5 inh. inhibition, % at 4 µM. actives 77% (n = 2,200);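 active = mean inhibition across replicate wells exceeding the computed hit threshold, cut at about 13% in these data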;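 also: light from luciferase halves that rejoin when HNF4 fusion proteins dimerize; 0% = DMSO only wells and the 100% control is not given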
Starred values were filed as active, the others as inactive. Only some compounds are listed: those with a hit (about 3.1% of all), similar ones and a draw of the others.

Screening COc1ccc(CNS(=O)(=O)CC2NCCc3ccccc32)cc1 (configuration not stated) returned PRMT1 FP inh -2, LEDGF integ inh 2, MBD2 DNA inh 0 and UHRF1 binding 2.
CCOC(=O)COc1ccc(/C=C/[N+](=O)[O-])c(OCC(=O)OCC)c1 was read as PRMT1 FP inh 11, ABHD5-PLIN5 inh 28*, RBBP9 inh -10, LEDGF integ inh 3, MBD2 DNA inh 4, UHRF1 binding 9, ABHD5 PLIN5 conf 62* and HNF4 counter 95*.
`Cc1ccc(S(=O)(=O)N2CCCC2C(=O)N2CCc3ccccc3C2)cc1` (configuration not stated) gave PRMT1 FP inh -4, LEDGF integ inh 4, MBD2 DNA inh 1 and UHRF1 binding 2.
Screening COc1ccc(NC(=O)C(C)Sc2ccccc2)cc1 (configuration not stated) returned PRMT1 FP inh -1, ABHD5-PLIN5 inh -2, RBBP9 inh -3, LEDGF integ inh -2, MBD2 DNA inh -5 and UHRF1 binding -2.
For CCn1c(SCC(=O)N/N=C/C=C/c2ccco2)nnc1-c1ccc(OC)cc1 the results were PRMT1 FP inh 6, ABHD5-PLIN5 inh 30*, RBBP9 inh -7, LEDGF integ inh 1, MBD2 DNA inh 2, UHRF1 binding 11, ABHD5 PLIN5 conf 17 and HNF4 counter 40*.
CCOc1ccc(-n2c(SCC(=O)c3ccc4ccccc4c3)nnc2-c2ccc(OC)cc2)cc1 was read as PRMT1 FP inh 0, LEDGF integ inh 2, MBD2 DNA inh -1 and UHRF1 binding 1.
C=CCNC(=O)/C(C#N)=C/c1cc(Br)ccc1OC was read as PRMT1 FP inh -3, ABHD5-PLIN5 inh 43*, RBBP9 inh 5, LEDGF integ inh -1, MBD2 DNA inh 4, UHRF1 binding 1, ABHD5 PLIN5 conf 56* and HNF4 counter 45*.
O=C(/C=C/c1ccc(F)cc1)N1CCN(c2ccccn2)CC1 was read as PRMT1 FP inh -1, ABHD5-PLIN5 inh 2, RBBP9 inh -9, LEDGF integ inh -4, MBD2 DNA inh -1 and UHRF1 binding -3.
Screening CC1=NN(c2ccc(C)cc2)C(=O)/C1=C\C=C\c1ccccc1 returned PRMT1 FP inh 3, ABHD5-PLIN5 inh 0, RBBP9 inh -2, LEDGF integ inh 8, MBD2 DNA inh 0 and UHRF1 binding 2.
O=C(O)CSc1ncnc2nc[nH]c12 was read as PRMT1 FP inh -2, ABHD5-PLIN5 inh -2, RBBP9 inh -15, LEDGF integ inh 2, MBD2 DNA inh 3 and UHRF1 binding -1.
Screening O=C(/C=C/c1cccnc1)c1ccc(O)cc1 returned PRMT1 FP inh 4, ABHD5-PLIN5 inh 29*, RBBP9 inh 2, LEDGF integ inh -4, MBD2 DNA inh -3, UHRF1 binding 3, ABHD5 PLIN5 conf 49* and HNF4 counter 48*.
Cc1ccc(N2C(=O)CC(Sc3nccc(C)n3)C2=O)cc1 (configuration not stated) was read as PRMT1 FP inh 4, ABHD5-PLIN5 inh 0, LEDGF integ inh 2, MBD2 DNA inh 3 and UHRF1 binding -1.
